Legend:
Rattus norvegicus [1] = organism: Rattus norvegicus; test: Saluretic activity in the rat measured as concentration of K+ in urine; assay type: functional
Summary of the method: (§1)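 Rats deprived of food 24 h, water ad libitum, dosed 50 mg/kg by stomach tube as suspension in 2% starch, no extra water load. Groups of three in diuresis funnels; urine over first 5 h collected. Na⁺ and K⁺ by flame photometry, Cl⁻ argentometrically; expressed as mequiv/kg.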

Rattus norvegicus [2] = organism: Rattus norvegicus; test: Saluretic activity in the rat measured as concentration of chloride in urine; assay type: functional; summary of the method: as §1
Rattus norvegicus [3] = organism: Rattus norvegicus; test: Saluretic activity in the rat measured as concentration of Na+ in urine; assay type: functional; summary of the method: as §1
Rattus norvegicus [4] = organism: Rattus norvegicus; test: Diuretic activity in the rats, determined by a modified Lipschitz test; assay type: functional, Urine
Summary of the method: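 Modified Lipschitz test: rats deprived of water 24 h, grouped in threes of similar weight in diuresis funnels. Oral dose of 50 mg/kg, suspended in 2% starch solution, by stomach tube.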

Structure (SMILES) | Saluretic activity (Rattus norvegicus [1]) [m equiv 5hr-1 kg-1] | Saluretic activity (Rattus norvegicus [2]) [m equiv 5hr-1 kg-1] | Saluretic activity (Rattus norvegicus [3]) [m equiv 5hr-1 kg-1] | Diuretic activity (Rattus norvegicus [4]) [mL/kg]
CCCCCCS(=O)(=O)c1cc(NCc2ccco2)c(S(=O)(=O)[O-])cc1S(N)(=O)=O.[Na+] | 1.9 | 1.2 | 1.1 | 0.7
NCc1ccco1.NS(=O)(=O)c1cc(S(=O)(=O)O)c(NCc2ccco2)cc1Cl | 2.3 | 7.2 | 6.3 | 3.2
NS(=O)(=O)c1cc(S(=O)(=O)[O-])c(NCc2ccc3c(c2)OCO3)cc1Cl.[Na+] | 0.3 | 0.3 | 0.4 | 0.4
Cc1ccc(Oc2cc(NCc3ccco3)c(S(=O)(=O)[O-])cc2S(N)(=O)=O)cc1C.[K+] | 1.4 | 3.7 | 2.2 | 1.3
CN(c1ccc(Cl)cc1)c1cc(NCc2ccco2)c(S(=O)(=O)[O-])cc1S(N)(=O)=O.[Na+] | 1.1 | 0.7 | 0.7 | 1.2
CCOCCNc1cc(Cl)c(S(N)(=O)=O)cc1S(=O)(=O)[O-].[Na+] | 0.2 | 0.2 | 0.2 | 0.4
CCN(c1ccccc1)c1cc(NCc2ccco2)c(S(=O)(=O)[O-])cc1S(N)(=O)=O.[Na+] | 1 | 0.3 | 0.4 | 0.8
N.NS(=O)(=O)c1cc(S(=O)(=O)O)c(NCc2ccco2)cc1Oc1ccccc1 | 2.4 | 8.7 | 6.6 | 4.2
CCCS(=O)(=O)c1cc(NCc2ccco2)c(S(=O)(=O)[O-])cc1S(N)(=O)=O.[Na+] | 1.3 | 2.4 | 1.8 | 2.9
CN(c1ccccc1)c1cc(NCc2ccco2)c(S(=O)(=O)[O-])cc1S(=O)(=O)N(C)C.[K+] | 1.2 | 1.5 | 1 | 1.6
CC(C)CS(=O)(=O)c1cc(NCc2ccco2)c(S(=O)(=O)[O-])cc1S(N)(=O)=O.[Na+] | 2.5 | 8.1 | 7.6 | 2.8
CN(c1ccccc1)c1cc(NCc2ccco2)c(S(=O)(=O)O)cc1S(N)(=O)=O.NC(N)=NC(=O)c1nc(Cl)c(N)nc1N | 0.4 | 2.3 | 3.5 | 3.3
NS(=O)(=O)c1cc(S(=O)(=O)[O-])c(NCc2ccco2)cc1S(=O)(=O)Cc1ccccc1.[K+] | 0.6 | 0.7 | 0.8 | 1
Cc1cccc(Nc2cc(NCc3ccco3)c(S(=O)(=O)[O-])cc2S(N)(=O)=O)c1.[Na+] | 1.5 | 0.9 | 0.6 | 0.8
